Assays:
Human alphaherpesvirus 2 = experiment: Antiviral activity against Human herpesvirus 2 strain 333 infected in African green monkey CV1 cells assessed as log reduction in viral titer at 100 uM; assay type: functional, CV-1
How it was run: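 Lab strain HSV-2 333 was grown and titrated either in CV-1 cells or in Vero cells. Virus was incubated with 100 μM EGCG for 60 min, then titrated as tenfold dilutions for 5 days at 37°C with CPE scoring. Reed-Muench TCID50 of treated versus control virus gave the titer decrease. Mean of three experiments.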

Human alphaherpesvirus 1 = experiment: Antiviral activity against Human herpesvirus 1 F1 infected in African green monkey Vero cells assessed as log reduction in viral titer at 100 uM

Compound: O=C(O[C@@H]1Cc2c(O)cc(O)cc2O[C@@H]1c1ccc(O)c(O)c1)c1cc(O)c(O)c(O)c1 [EPICATECHIN GALLATE]
- FC (Human alphaherpesvirus 2): >=1

Compound: O=C(O[C@@H]1Cc2c(O)cc(O)cc2O[C@H]1c1cc(O)c(O)c(O)c1)c1cc(O)c(O)c(O)c1 [GALLOCATECHIN GALLATE]
- FC (Human alphaherpesvirus 1): 3.5
- FC (Human alphaherpesvirus 2): 4
